The IC50 is the concentration that gives 50% inhibition.

We go through 15 compounds from ChEMBL document CHEMBL4184236, “Design, synthesis and biological evaluation of matrine derivatives as potential anticancer agents” (Bioorg Med Chem Lett, 2018).

Holding throughout (assay type): functional, cell-based
For one assay, the system named is SMMC-7721. The assay is described as follows: Anticancer activity against human SMMC7721 cells assessed as reduction in cell viability incubated for 48 hrs MTT assay. Particulars: SMMC-7721, 48 h. In a few lines: (§1)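 MTT assay on human hepatocarcinoma SMMC-7721, lung carcinoma A549 and nasopharyngeal carcinoma CNE2 cells, with matrine as comparator and cisplatin as positive control. IC50 is the concentration that lowers optical density of treated cells by 50% versus untreated cells, given as the mean ± SD of three experiments.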
For orientation: Tetrazolium dyes change colour on reduction, which living cells bring about.

The next assay relates to A549. The assay is described as follows: Anticancer activity against human A549 cells assessed as reduction in cell viability incubated for 48 hrs MTT assay. The settings on record: A549, 48 h. In a few lines:
as §1

A further assay deals with CNE-2. The assay is described as follows: Anticancer activity against human CNE2 cells assessed as reduction in cell viability incubated for 48 hrs MTT assay. The settings on record: CNE-2, 48 h. In a few lines: as §1

On to `CC(C)(C)c1ccc(Cn2cccc2/C=C2\CC[C@@H]3[C@H]4CCCN5CCC[C@@H](CN3C2=O)[C@@H]45)cc1`, for which the half-inhibitory concentration (IC50) in the assay on SMMC-7721 was 16 µM; in the assay with A549, 15.8 µM; with CNE-2, 13.8 µM.

Turning to `O=C1/C(=C/c2cccn2Cc2ccc(F)cc2)CC[C@@H]2[C@H]3CCCN4CCC[C@@H](CN12)[C@@H]34`, the values for the half-maximal inhibitory concentration (IC50) in the assay on SMMC-7721, with A549 and in the assay with CNE-2 were 34 µM, 31.6 µM and 26.4 µM, respectively.

As to `O=C1/C(=C/c2cn(Cc3ccc4ccccc4c3)c3ccccc23)CC[C@@H]2[C@H]3CCCN4CCC[C@@H](CN12)[C@@H]34`, the IC50 in the assay on SMMC-7721 was 5.65 µM; in the assay with A549, 8.53 µM; in the assay on CNE-2 it was 4.56 µM.

For the compound `Cc1ccc2c(c1)c(/C=C1\CC[C@@H]3[C@H]4CCCN5CCC[C@@H](CN3C1=O)[C@@H]45)cn2Cc1cccc(Cl)c1`, the results for the half-inhibitory concentration (IC50) in the assay with SMMC-7721, with A549 and with CNE-2 were 8.35 µM, 9.13 µM and 11.8 µM, respectively.

For the compound `COc1ccc(Cn2cc(/C=C3\CC[C@@H]4[C@H]5CCCN6CCC[C@@H](CN4C3=O)[C@@H]56)c3ccccc32)cc1`, the values for the IC50 in the assay with SMMC-7721, in the assay on A549 and in the assay on CNE-2 were 8.01 µM, 11.2 µM and 8.43 µM, respectively.

As for `O=C1/C(=C/c2cn(Cc3ccc(OC(F)(F)F)cc3)c3ccc(Br)cc23)CC[C@@H]2[C@H]3CCCN4CCC[C@@H](CN12)[C@@H]34`, the values for the 50% inhibitory concentration (IC50) in the assay on SMMC-7721, in the assay on A549 and in the assay with CNE-2 were 11.5 µM, 9.04 µM and 6.04 µM, respectively.

In the case of `CC(C)(C)c1ccc(Cn2ccc3c(/C=C4\CC[C@@H]5[C@H]6CCCN7CCC[C@@H](CN5C4=O)[C@@H]67)cccc32)cc1`, the 50% inhibitory concentration (IC50) in the assay with SMMC-7721 was 13.8 µM; in the assay on A549, 15.5 µM; in the assay with CNE-2, 9.75 µM.

For `O=C1/C(=C/c2cccn2Cc2cccc(Cl)c2)CC[C@@H]2[C@H]3CCCN4CCC[C@@H](CN12)[C@@H]34`, the results for the IC50 in the assay with SMMC-7721, in the assay with A549 and in the assay on CNE-2 were 20.9 µM, 22.3 µM and 16.3 µM, respectively.

Regarding `O=C1/C(=C/c2cn(Cc3cccc(Cl)c3)c3cc(Cl)ccc23)CC[C@@H]2[C@H]3CCCN4CCC[C@@H](CN12)[C@@H]34`, the IC50 with SMMC-7721 was 23.7 µM; with A549 it was 26.3 µM; in the assay with CNE-2 it was 23.7 µM.

Turning to `O=C1/C(=C/c2cn(Cc3ccc4ccccc4c3)c3ccc(Br)cc23)CC[C@@H]2[C@H]3CCCN4CCC[C@@H](CN12)[C@@H]34`, the IC50 is 8.65 µM with SMMC-7721, 9.74 µM in the assay on A549 and 12.5 µM in the assay on CNE-2.

On to `COc1ccc(Cn2ccc3c(/C=C4\CC[C@@H]5[C@H]6CCCN7CCC[C@@H](CN5C4=O)[C@@H]67)cccc32)cc1`, for which the IC50 was 28.2 µM with SMMC-7721, 28.4 µM in the assay with A549 and 15.5 µM in the assay with CNE-2.

Take `O=C1/C(=C/c2cn(Cc3cccc(Cl)c3)c3ccccc23)CC[C@@H]2[C@H]3CCCN4CCC[C@@H](CN12)[C@@H]34`: the IC50 amounted to 7.58 µM in the assay on SMMC-7721, 7.53 µM with A549 and 6.36 µM in the assay on CNE-2.

As to `O=C1/C(=C/c2cccn2Cc2ccc3ccccc3c2)CC[C@@H]2[C@H]3CCCN4CCC[C@@H](CN12)[C@@H]34`, the IC50 with SMMC-7721 stood at 20.3 µM; in the assay on A549, 23.9 µM; in the assay with CNE-2, 14.7 µM.

`O=C1/C(=C/c2cn(Cc3ccc(OC(F)(F)F)cc3)c3ccc(Cl)cc23)CC[C@@H]2[C@H]3CCCN4CCC[C@@H](CN12)[C@@H]34`: the figures for the IC50 with SMMC-7721, in the assay with A549 and in the assay on CNE-2 were 9.73 µM, 5.24 µM and 3.52 µM, respectively.

In the case of `Cc1ccccc1Cn1cc(/C=C2\CC[C@@H]3[C@H]4CCCN5CCC[C@@H](CN3C2=O)[C@@H]45)c2ccccc21`, the IC50 was found to be 12 µM in the assay with SMMC-7721, 12.1 µM with A549 and 10.8 µM with CNE-2.
